Sampled rows, rich in hits. Any-hit rate of the full collection: about 3.5%.
MrgX1 antagonist – antagonists of human MrgX1 receptor, primary screen, HEK293 cells, Fluo-4 calcium flux; Mas-related G-protein coupled receptor member X1 (Homo sapiens), Q96LB2; AID 588676, 2011; actives 1.3% (n = 310,000); BAM8-22 antagonism; active compounds read low; B-score at 10 µM;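 active = calcium-response B-score plate-corrected more than 3 library SD below zero, starting fluorescence within 5 deviations, no agonist response on first addition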;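 also: peak minus trough fluorescence over baseline after final BAM8-22 challenge near maximal dose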
Target sequence (Q96LB2 whole entry, looked up): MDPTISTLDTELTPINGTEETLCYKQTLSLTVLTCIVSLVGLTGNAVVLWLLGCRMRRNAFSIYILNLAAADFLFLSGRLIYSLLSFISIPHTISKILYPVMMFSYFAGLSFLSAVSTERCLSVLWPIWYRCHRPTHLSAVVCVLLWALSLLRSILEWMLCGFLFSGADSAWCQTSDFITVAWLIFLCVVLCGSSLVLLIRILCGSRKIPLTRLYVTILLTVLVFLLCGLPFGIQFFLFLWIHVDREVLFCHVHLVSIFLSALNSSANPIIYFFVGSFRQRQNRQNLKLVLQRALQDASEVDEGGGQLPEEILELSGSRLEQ
MrgX1 ag – agonists of human MrgX1 receptor, primary screen, HEK293 cells, Fluo-4 calcium flux; Mas-related G-protein coupled receptor member X1 (Homo sapiens), Q96LB2; Fluo-4 calcium fluorescence, agonist mode; active compounds read high; B-score at 10 µM; actives 0.44% (n = 310,000);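 active = calcium response B-score plate-corrected fluorescence ratio at least 3 library SD, with starting fluorescence B-score inside 5 SD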
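Material: MrgX1-expressing HEK293 cells; input: 15,000 cells per well; doses: test compound given as first of three sequential additions; schedule: overnight plating before 1 h dye loading; technique: Fluo-4 NW calcium-flux fluorescence, kinetic read; evaluation: baseline-normalised fluorescence change ratio, B-scored; control set: plate-wise positive and negative controls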
MrgX1 allo act – positive allosteric modulators of MrgX1, primary screen, HEK293 cells, Fluo-4 calcium flux | FDSS; active compounds read high | B-score at 10 µM | actives 0.63% (n = 310,000) | AID 588675, 2011 | Mas-related G-protein coupled receptor member X1 (Homo sapiens), Q96LB2;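 active = plate-corrected calcium response at least 3 library SD above typical, normal starting fluorescence, not activating the receptor alone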;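 also: compound read alongside a low EC10 to EC30 dose of BAM8-22 agonist; peak minus trough fluorescence over baseline measured at the second addition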
RGS4 act – RGS4 potentiators or activators, primary screen, cell-based, HEK293 M3R inducible RGS4, calcium flux | actives 0.92% (n = 310,000) | B-score at 10 µM | AID 463111, 2010 | carbachol calcium flux Fluo4; active compounds read low;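 active = B-score of the integrated calcium signal more than 4 SD below the library mean, with starting fluorescence not abnormally high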;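 also: negative B-score means reduced calcium response which marks RGS4 activation or potentiation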
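System: HEK293 FlpIn-TREx cells, stable M3R, doxycycline-inducible RGS4. Timing: overnight RGS4 induction, 30 min dye load 37 °C, 20 min compound RT. Also added: carbachol, ECmax concentration. Measured by: Fluo4 fluorescence kinetic imaging of calcium. Evaluation: integrated calcium ratio converted to B score.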
RGS4 block – RGS4 inhibitors, primary screen, cell-based, HEK293 M3R inducible RGS4, calcium flux; Regulator of G-protein signaling 4 (Homo sapiens), P49798; Fluo-4 calcium flux; active compounds read high; triggered by carbachol at its EC20; B-score at 10 µM; actives 0.45% (n = 310,000); AID 463165, 2010;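 active = B-score, a plate-corrected calcium signal, over three deviations above library mean, with baseline fluorescence within five deviations of library mean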;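 also: RGS4 expression induced by doxycycline in cells with stable M3 receptor; B-score is computed from the integrated fluorescence ratio over baseline after carbachol; higher B-score means a larger calcium signal and so more RGS4 inhibition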
Target sequence (P49798 whole entry, looked up): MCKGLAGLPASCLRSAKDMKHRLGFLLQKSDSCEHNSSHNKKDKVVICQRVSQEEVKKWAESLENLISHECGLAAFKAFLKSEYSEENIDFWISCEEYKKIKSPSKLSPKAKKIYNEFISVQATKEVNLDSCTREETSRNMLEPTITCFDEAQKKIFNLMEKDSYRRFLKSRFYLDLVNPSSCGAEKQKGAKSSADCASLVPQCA
* = called active by the depositor; i = inactive; x = not tested or not shown; ! = not confirmed by another sample.

SMILES	MrgX1 antagonist	MrgX1 ag	MrgX1 allo act	RGS4 act	RGS4 block
CCOC(=O)c1nn(-c2ccc(F)cc2)c(=O)cc1OCC(=O)N1CCN(c2ccccc2)CC1	i	i	i	i	i
CCCN(Cc1ccccc1)C(=S)NC(=O)c1ccccc1[N+](=O)[O-]	i	i	i	i	i
Cc1cccc(-n2c(C)cc(/C=N/n3cnnc3)c2C)c1	i	i	i	-7.32*	i
CCN(CC)CCOC(=O)c1ccc(NC(=O)CCCN2C(=O)/C(=C/c3cccs3)SC2=S)cc1	i	i	i	-8.34*	i
CSc1ccc(C(=O)NC2CCSc3ccccc32)cc1 (centres undefined)	i	i	i	i	i
Cc1ccc(OCC(=O)NNC(=S)NC(=O)c2ccc(Br)o2)c(C)c1	i	i	10.2*	-10.7*	i
CC(=O)Nc1ccc(-c2csc(Nc3ccc(Cl)cn3)n2)cc1	i	i	7.16*	i	i
CC1=CC(=O)C(C(C)C)=C/C1=N\OC(=O)c1cccc2nc(C)oc12	-5.05*	i	i	i	i
COc1cc2[nH]c(=O)n(CCCCCC(=O)N3CC=C(c4ccccc4)CC3)c(=O)c2cc1OC	i	i	i	-8.8*	i
Cc1sc2ncn(CCC(=O)O)c(=O)c2c1C	i	i	i	i	i
CCc1oc(C(=O)OC)cc1CSC(=N)N	i	42.5*	i	i	i
CCc1nc(SCC(=O)N2CCCCCC2)c2c(=O)n(C)c(=O)n(C)c2n1	i	i	i	-7.65*	i
Cc1cc(OCC(=O)NNC(=S)NC(=O)c2cccs2)ccc1Cl	i	i	8.41*	-7.8*	i
CC(C)C(=O)O/N=C(\N)c1ccc(Oc2ccc(Cl)cc2)c([N+](=O)[O-])c1	i	i	i	-8.6*	i
Cc1ccc(-c2nnc(N3CCN(C(=O)COc4cccc(C)c4)CC3)c3ccccc23)cc1	i	i	i	-7.28*	i
CC1(C)CC2CC(C)(CN2CC(O)c2ccccc2)C1 (centres undefined)	i	i	i	i	i
Clc1ccc(SCc2cc(-c3ccc(Cl)cc3)on2)cc1	i	i	i	-8.03*	i
CC(C)Sc1cc(N2CCCC2)nc(-c2ccccc2Cl)n1	i	i	i	i	i
O=C(CCNc1cccc(F)c1)c1cccc([N+](=O)[O-])c1	i	i	9.07*	i	i
CC1(C)CC(=O)c2sc(NS(=O)(=O)c3ccc([N+](=O)[O-])cc3)nc2C1	i	i	8.02*	i	i
CCOC(=O)C1CCN(S(=O)(=O)c2ccc3c(c2)CCCN3C(C)=O)CC1	i	i	i	i	i
O=C(CNC(=O)c1ccccc1)N=Nc1c(O)[nH]c2ccc(Br)cc12	i	i	i	i	i
C/C(=N/N=C(/N)SCc1ccccc1)C(C)(C)C	i	i	9.86*	i	i
COc1cnn(-c2ccc(C)cc2)c(=O)c1SCc1ccccc1	i	30.3*	i	i	i
COc1cc2c(cc1OC)C(C(=O)NCCN(C)C)C(c1cccs1)N(C)C2=O (centres undefined)	i	i	i	i	i
SMILES	MrgX1 antagonist	MrgX1 ag	MrgX1 allo act	RGS4 act	RGS4 block
COc1ccc2c(COC(=O)c3cccc(S(=O)(=O)NCC(C)C)c3)cc(=O)oc2c1	i	i	i	-7.19*	i
Cc1ccccc1OCC(=O)N/N=C/c1ccc2c(c1)OCCO2	i	i	6.54*	i	i
CC(=O)Oc1ccc(C(=O)Nc2cccc(C(=O)Nc3ccccc3C(=O)O)c2)cc1	i	i	i	i	i
O=C(N/N=C/c1ccccn1)c1[nH]c2ccc([N+](=O)[O-])cc2c1-c1ccccc1	-5.14*	i	i	i	i
c1ccc2nc3ccccc3nc2c1	i	i	i	i	i
O=C(CSc1nnc2c(n1)[nH]c1ccccc12)NCc1ccccc1F	i	i	i	i	i
CCOC(=O)C1CCN(C(=O)Nc2ccc3nc(-c4ccco4)c(-c4ccco4)nc3c2)CC1	-4.99*	i	i	i	i
Cc1ccccc1/C=C/c1nc2ccccc2c(=O)n1Cc1ccccc1	i	i	i	-7.4*	i
Cc1ccc2c(c1)N(C(C)C(=O)NCc1ccc3c(c1)OCO3)C(=O)CO2 (centres undefined)	i	i	i	i	i
Cc1nc(CCNC(=O)C2CCC(=O)N(Cc3ccc(Cl)cc3)C2)sc1C (centres undefined)	x	x	x	i	i
O=C(CCC(=O)c1ccc(F)cc1)Nc1cccc(Br)c1	i	i	i	i	i
Cc1cc(C)cc(-n2ccn(CC(=O)NCCc3ccccc3)c(=O)c2=O)c1	i	i	i	i	i
CC(C)(C)N(Cc1nc(-c2ccccc2)no1)C(=O)c1ccc2c(c1)OCO2	i	i	i	i	i
CC(C)=CCC12Oc3cc(O)ccc3C1(O)Oc1cc3c(c(O)c1C2=O)C=CC(C)(C)O3 (centres undefined)	i	i	i	-7.29*	i
C#CCOCCOCCOCCNc1nc(N2CCN(C(=O)[C@H](Cc3cc4ccccc4[nH]3)n3cc(C(N)CC(C)C)nn3)CC2)nc(N2CCN(C(=O)[C@H](CCC(=O)O)n3cc(C(N)[C@H](C)CC)nn3)CC2)n1 (some centres undefined)	i	i	8.87*	i	i
Cc1ccc(N2C(=O)CC(Sc3nc(C)cc(C)n3)C2=O)cc1 (centres undefined)	i	i	i	i	i
Cc1cc(NN)nc2ccc(Cl)cc12	i	i	i	i	i
CCO[C@@H]1OC(C(=O)NCc2ccccc2)=C[C@H](c2coc3ccccc3c2=O)[C@H]1CCCO	-5.87*	i	i	i	i
Cc1cc(C)cc(-n2c(C)cc(/C=N/NC(=O)c3cccc([N+](=O)[O-])c3C)c2C)c1	i	i	i	-7.35*	i
CCCc1nn2c(N)c(/C=C3\C=Nc4ccccc43)c(=O)nc2s1	i	i	16.4*!	i	i
COc1ccc(CCCC(=O)NCC(=O)N/N=C/c2cc(Cl)ccc2OC)cc1	x	x	x	i	i
